Compound activity (PubChem)
The list is not random: actives were taken first. Their share in the collection is about 1.5%.
Platelet DG rel = modulates dense granule release in human platelets; human platelet-rich plasma, SFLLRN dense granule ATP release, luminescence; inhibition, %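 (compounds screened at 7.5 µM in platelet-rich plasma)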; hit rate 0.22% among 300,000;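 active = mean replicate score, as percent of positive control, at or above 50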
STAT3 inh = STAT3 signaling inhibition; U3A cells, IL-6 STAT3-luciferase reporter, luminescence; host cell line lacks STAT1; inhibition, % at 5.5 µM; hit rate 0.89% among 190,000; AID 862;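 active = inhibition above the mean inhibition across all screened compounds plus 3 SD, cut at about 44% in these data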;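 also: 0% = DMSO only wells and 100% = 100 µM nifuroxazide control wells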
Hep lipid drop = hepatic lipid droplet formation modulation; AML12 mouse hepatocytes, oleate lipid droplets, BODIPY imaging; hit rate 0.4% among 240,000; inhibition, % at 6.5 µM;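 active = lipid droplet intensity inhibited by at least 50%, with more than 500 cells counted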
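Material – mouse AML12 hepatocyte cell line, fixed after treatment · Compound dosing – one dose, 6.5 µM compound · Times – compound with oleate, overnight · Measured by – Image-based BODIPY and DAPI two-channel analysis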
PPC-1+TRAIL kill = PPC-1 cancer cell killing with TRAIL present; cell killing (% activity), % at 4 µM or 5 µM; AID 1443; PPC-1 cells + TRAIL, ATPLite viability luminescence; hit rate 0.41% among 220,000;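 active = cell killing above 50% in the first pass at 4 µM, then a duplicate retest at 5 µM averaging 50% or more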;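 also: plate controls were cells with TRAIL plus DMSO for no effect and medium-only wells lacking cells for full effect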
TAG inh = triacylglycerol accumulation inhibition; H9c2 cells, Nile Red lipid (TAG) fluorescence; cells loaded with 200 µM oleic acid; inhibition, % at 12.5 µM; hit rate 0.66% among 230,000;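 active = pattern-corrected inhibition of lipid staining of at least 50% with the nuclear-stain viability signal not falling by more than 50%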;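 also: 0% = DMSO wells and 100% = triacsin C control wells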
STAT1 blocker = inhibitors of IFN-gamma induced STAT1 signaling. NIH 3T3 STAT1-luciferase reporter, luminescence. inhibition, % at 5.5 µM. hit rate 0.35% among 200,000. AID 920;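 active = inhibition above a set limit, the mean inhibition across all tested compounds plus 3 SD, cut at about 34% in these data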;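 also: 0% = IFN-gamma with DMSO and 100% = IFN-gamma with 300 µM nifuroxazide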
Hep lipid conf = hepatic lipid droplet formation inhibition, confirmed. shares compounds with Hep lipid drop. inhibition, % at 5.2 µM. AML12 mouse hepatocytes, BODIPY lipid droplet imaging; droplets induced with 100 µM oleic acid. hit rate 65% among 870;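 active = inhibition of lipid droplet metric at least 50%, with more than 300 cells in each of four replicates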;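 also: plate controls were DMSO with oleic acid for no effect and 5 µM Triacsin-C for full effect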
AML12 cytotox = counter-screen for cytotoxicity in AML12 mouse hepatocytes | shares compounds with Hep lipid drop | DAPI nuclear morphology cytotoxicity imaging; stronger effect = higher value; cells fed 100 µM oleate overnight | z-score at 5 µM | hit rate 3% among 870; in the data active = z-score above about 6.3;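 also: compound exposure lasted overnight at 37 °C before fixation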
AML12 tox ATP = AML12 hepatocyte cytotoxicity, confirmed; shares compounds with Hep lipid drop; AML12 mouse hepatocyte viability, ATP luminescence; cells loaded with 100 µM oleic acid; cytotoxicity, % at 50 µM; 530 tested, under 10 active; AID 463219;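 active = cytotoxicity above 50% in each of four replicates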;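 also: compound exposure lasted overnight at 37 °C before the ATP read; 0% = DMSO-treated cells and 100% = wells with no cells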
* marks the source's active call; other numbers are inactive results; . = no result shown.

SMILES	Platelet DG rel	STAT3 inh	Hep lipid drop	PPC-1+TRAIL kill	TAG inh	STAT1 blocker	Hep lipid conf	AML12 cytotox	others
NC(Cc1ccc(Cl)cc1)c1csc(Nc2ccc(-c3ccccc3)nn2)n1 (stereo unspecified)	.	.	.	.	121.1	.	.	.
COc1ccccc1NC(=O)N(C)C[C@@H]1OCc2cnnn2CCCC(=O)N([C@@H](C)CO)C[C@@H]1C	.	.	.	.	-6.4	.	.	.
CCCCNC(=O)C1CCN(C(=O)Nc2ccc(C)cc2)CC1	2.4	-3.1	61.5*	13.5	31.9	-3.6	57.3*	0.845
N#CC(c1ccc(Cl)cc1)c1ccc2c(C(F)(F)F)cc(C(F)(F)F)nc2n1 (stereo unspecified)	5.6	87.1*	59.1*	-0.9	25.7	74.7*	-68.5	6.24*
COc1ccc(C)cc1NC(=O)Nc1ccc(C(=O)N2CCCC2)cc1	15.3	.	69.5*	.	46.2	.	95.1*	0.296	AML12 tox ATP=28.5
OC[C@@H]1CN(Cc2cccs2)C[C@H](n2cnc3c(N4CCCC4)ncnc32)O1	.	.	.	.	-1.6	.	.	.
CCOc1ccc(CCNC(=O)C(C)n2nc(C)n3c(cc4occc43)c2=O)cc1OCC (stereo unspecified)	-26.8	14.2	57.6*	25.2	36.1	4.6	93.5*	-0.168	AML12 tox ATP=7.7
Cn1c(SCC(=O)NCc2ccccc2)nnc1-c1ccc(NC(=O)CCc2ccccc2)cc1	0.2	0.0	9.0	36.8	14.6	-7.3	.	.
O=C(Nc1ccc(S(=O)(=O)N2CCOCC2)cc1)c1ccc(Cl)c([N+](=O)[O-])c1	.	.	.	.	-3.6	.	.	.
CCCC(=O)Nc1cccc(C(=O)Nc2ccccc2OCC)c1	2.9	30.3	72.8*	17.3	.	-4.2	98.9*	0.643
Oc1ccc(/C=N/NC(=S)Nc2cccnc2)cc1	10.3	.	-13.1	40.4	10.2	.	.	.
COc1ccc(C(=O)CCC(=O)NCCc2c[nH]c3ccccc23)cc1OC	-5.0	.	123.8*	.	.	.	98.7*	0.655	AML12 tox ATP=15.6
O=C(Nc1ccccc1)c1cc(C2CCCN(C(=O)c3cccs3)C2)on1 (stereo unspecified)	.	.	.	.	5.4	.	.	.
c1ccc(-c2noc(-c3ccno3)n2)nc1	1.3	.	9.2	15.0	-3.4	.	.	.
O=C1NC(Cc2ccc(O)cc2)c2nc3cc(F)ccc3c(=O)n2-c2cc3ccccc3cc21 (stereo unspecified)	.	.	.	.	35.0	.	.	.
COc1ccc(CCN2C(=O)CC(N3CCOCC3)C2=O)cc1OC (stereo unspecified)	.	10.9	51.3*	11.5	-5.1	2.9	25.4	-0.31
COc1ccc(NC(=O)Nc2ccc([N+](=O)[O-])cc2)cn1	3.3	.	-2.9	.	.	.	.	.
CC(=O)c1cccc(N=Nc2c(-c3ccccc3)[nH]n(-c3ccccc3)c2=O)c1	-0.9	9.0	101.0*	12.9	.	-7.3	109.6*	-0.346	AML12 tox ATP=-1.0
CCCCn1c(O)c(/C=C/C=C/C=Nc2ccccc2)sc1=S	2.5	15.9	60.9*	-5.7	3.7	5.5	34.2	0.243
Cc1cc2c(cc1C)NC(=O)C(C)CN2 (stereo unspecified)	.	.	.	.	23.0	.	.	.
CN(C)/C=N/n1cnc2ccccc2c1=O	1.2	.	61.1*	19.0	2.7	.	-23.7	-0.364
COc1ccc(-c2csc3nc(C(C)(C)C)oc(=O)c23)cc1OC	-9.3	8.4	-1.0	35.3	-7.9	6.5	.	.
COc1ccc(Cl)cc1NC(=O)Nc1ccc(C(=O)N2CCCC2)cc1	9.0	.	55.7*	.	28.0	.	77.1*	-0.606	AML12 tox ATP=18.4
c1cc(-c2ccc(N3CCOCC3)cc2)n2ccnc2c1	.	.	.	.	-20.5	.	.	.
Cc1ccc(C)c(C(=O)N2CCN(c3ncccn3)CC2)c1	-3.8	.	57.1*	.	.	.	-12.9	-0.174
O=C(N/N=C/c1ccc([N+](=O)[O-])o1)c1cc(-c2cccc(Br)c2)nc2ccccc12	.	2.5	.	3.9	10.0	3.6	.	.
